Reference: paper PMC8671219 (Arthritis & Rheumatology (Hoboken, N.j.), 2021)
Read-outs that look alike come from different tables or passages of the source.

Tests used:
[1] = test system: MRL/lpr mice; test: MRL/lpr in vivo model of SLE; parameters: species or system mouse
[2] = test system: human primary cell cocultures (4H, LPS, SAg, BT, MyoF, /Mphg); test: BioMAP Diversity Plus Panel; assay type: cell-based; settings: multicellular human primary cell systems
In short: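 An external provider ran BioMAP Diversity Plus profiling with each compound at the noted concentrations, scoring multiple end points per system. The systems were venular endothelial cells (4H), PBMC plus endothelial cells with LPS, PBMC plus endothelial cells with superantigen, B cells plus PBMC (BT), lung fibroblasts (MyoF), and macrophages plus venular endothelial cells. Etanercept and tofacitinib served as comparators.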

[3] = test system: R848 induced TNF in human whole blood; test: Human whole blood cytokine release assay; assay type: cell-based
In short: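 Heparin-anticoagulated whole blood (human, mouse or rat), or PBMC derived from it, was incubated with test compound and then exposed to TLR ligand. Cytokines were measured by Meso Scale Discovery immunoassay. EC50 and Hill slope were fitted from concentration–response data, and free-drug potency was derived using measured protein binding values.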

[4] = test system: nuclear localization of IRF-5 in PBMCs; test: Monocyte IRF5 nuclear localization assay; assay type: cell-based, human; settings: 100 nM, 2 hours
In short: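 Healthy-volunteer PBMCs were incubated with 100 nM test compound or none, then stimulated with R848 or SLE patient sera for 2 hours at 37°C. IRF-5 nuclear translocation was quantified by Amnis imaging cytometry.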

[5] = test system: human macrophages stimulated with ACPA immune complexes; test: Macrophage ACPA-IC induced TNFα assay; assay type: cell-based; settings: 100 nM inhibitor, 11 donors, mean ± SEM
In short: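 Human macrophages from 11 donors were preincubated with 100 nM inhibitor and then stimulated with anti-citrullinated protein antibody immune complexes. TNF in supernatants was measured by immunoassay and expressed as % of DMSO-only treatment (mean ± SEM), compared by paired t-test.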

[6] = test system: human RA fibroblast-like synoviocytes; test: Human RA-FLS assay; assay type: cell-based; settings: 100 nM
In short: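 Human RA fibroblast-like synoviocytes were incubated with 100 nM test compound or vehicle before adding 0.1 ng/ml IL-1β. IL-6, IL-8 and MMP-1 in supernatants were measured by Meso Scale Discovery assay and expressed as percent of vehicle control, separately per donor.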

[7] = test system: rat collagen-induced arthritis; test: Rat collagen-induced arthritis model of RA; assay type: in vivo; settings: rat CIA; PF-06650833 3 mg/kg twice daily or tofacitinib 10 mg/kg daily, oral, 7 days; vehicle 0.786 ± 0.043; mean ± SEM, n = 10
[8] = test system: human B cells primed with IFNα and stimulated with R848; test: B cell maturation assay; assay type: cell-based
In short: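 Human B cells were isolated from Leukopaks and preincubated with 100 nM test compound, then given IFNα plus R848. Supernatants were harvested at 24 h for IL-6 and at 72 h for IL-10. Values are % of control; n = 6 donors, compared by paired t-test.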

[9] = test system: human plasmacytoid dendritic cells; test: Plasmacytoid DC stimulation with SLE neutrophil supernatants; assay type: cell-based; settings: 200 nM preincubation; 24 hours; n = 5
In short: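 SLE patient neutrophils were induced to undergo NETosis with R837, and their supernatants were collected. Plasmacytoid DCs were FACS-sorted from the DC fraction of healthy-volunteer buffy coats. They were cultured in 40% neutrophil supernatant with or without 200 nM test compound for 24 hours. CD83 was measured by flow cytometry against isotype control; n = 5.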

[10] = test system: human PBMCs stimulated with SLE immune complexes; test: SLE-IC assay; assay type: cell-based; settings: 100 nM, 24 hours
In short: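 SLE immune complexes were made by purifying IgG from plasma of an anti-RNP/anti-dsDNA-positive SLE patient and mixing it with apoptotic cells. Human PBMCs were stimulated with these complexes with or without 100 nM test compound for 24 hours. IFNα in supernatant was measured by ELISA, and RSAD2, USP18 and GBP1 by qRT-PCR as relative quantification. n = 5 donors; analysed by 2-way ANOVA.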

[11] = test system: pristane-induced lupus in BALB/c mice; test: Pristane in vivo model of SLE; parameters: species or system mouse
[12] = test system: whole blood 21-gene IFN gene signature; test: Interferon signature modulation in Phase 1 MAD study in healthy volunteers; assay type: in vivo, human; settings: 300 mg modified-release qd
In short: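 In a randomized, double-blind phase I multiple-ascending-dose study, healthy volunteers received modified-release test compound 300 mg once daily (n = 7) or placebo (n = 11) for 14 days. PAXgene whole blood was drawn on day 0 before the first dose and on day 14 before the last dose. RNA was sequenced, and an equally weighted 21-gene IFN signature was scored as percent change, day 14 versus day 0.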

[13] = test system: C-reactive protein (CRP) levels; settings: healthy volunteers; modified-release 300 mg daily; day 14; cited from earlier work
[14] = test system: active rheumatoid arthritis; settings: patients with active RA and inadequate response to methotrexate; cited from earlier work

With `N#CN1CCCC(n2nc(-c3ccc(Oc4ccc(F)cc4F)cc3)c(C(N)=O)c2N)C1` (stereo not drawn) [PF‐06250112, reference compound] the “all renal histologic pathology end points other than PAS area per tuft” value ([1]; 30 mg/kg PO qd) was “significantly reduced” and the autoantibody titers ([1]; 30 mg/kg PO qd) was “significantly reduced”.
With Etanercept the “BioMAP phenotypic profile of inflammatory readouts” value (from here on “BioMAP phenotypic profile”) [2] was “predominant activity in the myofibroblast‐ and macrophage‐containing assays”.
For `CC[C@@H]1[C@H](F)C(=O)N[C@@H]1COc1nccc2cc(C(N)=O)c(OC)cc12` [PF‐06650833, 1‐{[(2S,3S,4S)‐3‐Ethyl‐4‐fluoro‐5‐oxopyrrolidin‐2‐yl]methoxy}‐7‐methoxyisoquinoline‐6‐carboxamide], the EC50 ([3]; read-out: EC50 values across the preclinical assays) was 2 to 10 nM, the IC50 ([3]; read-out: IC50 total, human whole blood R848 induced TNF) was 8.8 nM and the “nuclear localization of IRF-5 stimulated by R848” value ([4]; without compound 23.0 ± 13.0, n = 3) was 6.8 ± 4.4%. For the same compound, the “IRF-5 nuclear localization in response to SLE patient sera” value ([4]; without compound 38.6 ± 18.4, n = 12) was 24.2 ± 13.0%, the “ACPA IC-induced TNF release, % of that seen with DMSO treatment alone” value [5] was 57.5 ± 17.9% and the “IL-1-induced cytokines in RA FLS” value [6] was “did not inhibit”. The “MMP induction by IL-1β in RA FLS” value [6] was “able to block”, the “cytokine and matrix metalloproteinase (MMP) release in response to all ligands profiled” value ([6]; RA FLS) was “substantially reduced” and the “BioMAP phenotypic profile” value [2] was “greatest inhibition of inflammatory readouts in assays of innate immunity”. For the same compound, the “paw volume on day 7” value [7] was 0.555 ± 0.034 mL, the activity at 0.1 µM ([8]; 24 h, read-out: B cell IL-6 production, % of control) was 50 ± 16.7% and the activity at 0.1 µM ([8]; 72 h, read-out: B cell IL-10 production, % of control) was 41.3 ± 7.1%. For the same compound, the “pDC CD83 up-regulation induced by neutrophil DAMPs” value [9] was “significantly inhibited”, the “IFNα release from PBMCs stimulated with SLE ICs” value ([10]; n = 5 donors) was “inhibited IFNα release in all donors” and the “induction of 3 IFN-responsive genes (RSAD2, USP18, and GBP1)” value ([10]; SLE ICs, PBMCs) was “inhibited”. The “anti-SSA IgG at week 20” value ([11]; 200mpk in chow weeks 8-20, control 7,693 ± 1,241) was 2,726 ± 494 units/ml, the “anti-RNP IgG at week 20” value ([11]; 200mpk in chow weeks 8-20, control 18,127 ± 7,902) was 3,730 ± 2,861 units/ml and the “mean PAS area per tuft” value ([11]; kidney, week 20, pristane alone 1,252 ± 45, n = 8) was 1,045 ± 47 μm^2. For the same compound, the “C3 and IgG deposition by immunohistochemistry” value ([1]; 200mg/kg in chow, 12-13 weeks) was “significantly reduced”, the anti-SSA ([1]; 200mg/kg in chow, 12-13 weeks) was “trends toward reductions” and the anti-dsDNA ([1]; 200mg/kg in chow, 12-13 weeks) was “trends toward reductions”. For the same compound, the “anti-histone IgG” value ([1]; 200mg/kg in chow, 12-13 weeks) was “significantly reduced”, the glomerular nephropathy ([1]; 200mg/kg in chow, 12-13 weeks) was “significantly reduced” and the “glomerular nuclear area by image analysis” value ([1]; 200mg/kg in chow, 12-13 weeks) was “significantly reduced”. The “glomerular tuft area by image analysis” value ([1]; 200mg/kg in chow, 12-13 weeks) was “significantly reduced”, the histologic kidney inflammation ([1]; 200mg/kg in chow, 12-13 weeks) was “significantly reduced” and the lymphadenopathy ([1]; 200mg/kg in chow, 12-13 weeks) was “significantly reduced”. The splenomegaly ([1]; 200mg/kg in chow, 12-13 weeks) was “trends toward reductions”, the tubular injury ([1]; 200mg/kg in chow, 12-13 weeks) was “trends toward reductions” and the “subjects with negative change of IFN gene score between day 0 and day 14” value [12] was 6 of 7. The “reduction of IFN gene signature, median percent change day 14 vs day 0” value ([12]; 14 days, n = 7, placebo +9.1%) was 28.8%, the “difference in IFN gene signature change vs placebo” value ([12]; day 14) was −37.9% and the CRP levels [13] was “statistically significant reductions”. The “disease activity in phase II study” value [14] was “significant effects on disease activity”.
In the case of `C[C@@H]1CCN(C(=O)CC#N)C[C@@H]1N(C)c1ncnc2[nH]ccc12` [tofacitinib, reference compound], the “BioMAP phenotypic profile” value [2] is reported as “no impact on assays of innate immunity” and the “paw volume on day 7” value [7] is reported as 0.371 ± 0.044 mL.
